Seven compounds from ChEMBL document CHEMBL1144225, “Synthesis and anticonvulsant activities of N-benzyl (2R)-2-acetamido-3-oxysubstituted propionamide derivatives” (Bioorg Med Chem, 2008) can be followed below.

Series [1] concerns Mus musculus. Kind of series: Anticonvulsant activity in ip dosed albino mouse by MES seizure test. It counts as functional. An outline of the steps:
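Mice dosed intraperitoneally and challenged by maximal electroshock (MES). Dose-effect data taken at the time of peak effect, given in hours.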

The nature of series [2]: Neurotoxicity in ip dosed albino mouse by rotarod test. The note with it: in vivo. It counts as toxicity, organism-based. The method, boiled down: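 Mice dosed intraperitoneally and tested on the rotorod for neurologic toxicity. Dose-effect data taken at the time of peak effect, given in hours.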
A general note: Falling from the rotarod earlier than controls is read as motor impairment.

Series [3] is filed under the species Mus musculus. Nature of the series: Protective index, ratio of TD50 for albino mouse by rotarod test to ED50 for albino mouse by MES seizure test. It counts as functional. The method, boiled down: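 Protective index calculated as TD50/ED50. TD50 is from the mouse rotorod test and ED50 from the MES test, both after intraperitoneal dosing at the time of peak effect.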

`CC(=O)N[C@H](COC(C)C)C(=O)NCc1ccccc1`: the ED50 in the series on Mus musculus [1] was found to be 23 mg/kg. The same compound yielded a TD50 in series [2] of 77 mg/kg. Further, in the series filed under Mus musculus [3], the “Ratio TD50/ED50” value was 3.3.
Take `CC(=O)N[C@H](COC(C)(C)C)C(=O)NCc1ccccc1`: the ED50 in the series with Mus musculus [1] is 30 mg/kg. In series [2], this compound returned a TD50 of 100 mg/kg.
For `CCCC(CCC)C(=O)[O-].[Na+]` [VALPROATE SODIUM], the ED50 in the series with Mus musculus [1] was 270 mg/kg.
On the same count and under the same terms, the same measure for `CCC1(c2ccccc2)C(=O)NC(=O)NC1=O` [PHENOBARBITAL]: 22 mg/kg.
Consider `CCOC[C@@H](NC(C)=O)C(=O)NCc1ccccc1`, for which the ED50 in the series on Mus musculus [1] was 7.9 mg/kg. The compound further had a TD50 in series [2] of 44 mg/kg. For the same compound, the “Ratio TD50/ED50” value in the series listed under Mus musculus [3] was 5.6.
On to `CC(=O)N[C@H](COc1ccccc1)C(=O)NCc1ccccc1`, for which the ED50 in the series with Mus musculus [1] was found to be 100 mg/kg. The compound further returned a TD50 in series [2] of 30 mg/kg.
On to `COCCOCCOC[C@@H](NC(C)=O)C(=O)NCc1ccccc1`, for which the ED50 in the series on Mus musculus [1] is > 300 mg/kg. Also, the TD50 in series [2] is > 300 mg/kg.

For orientation: ED50 means the dose that gives a 50% effect, or the effect in half of the subjects. In general, TD50 refers to the 50% point of the dose-response relation for the toxic effect studied.
